Only some compounds are listed: those with a hit (about 2.6% of all), similar ones and a draw of the others.
GSTO1 inh – inhibitors of recombinant GSTO1, primary screen, counter-screen for RBBP9 inhibitor project, biochemical, fluorescence polarization; activity-based probe fluorescence polarization; 300,000 tested, 1.1% active; inhibition, % at 5.96 µM; AID 1974, 2009; Glutathione S-transferase omega-1 (Homo sapiens), P78417;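 active = inhibition above the campaign mean inhibition plus 3 SD, cut at about 35% in these data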;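 also: 0% = GSTO1-1 with DMSO and 100% = wells lacking GSTO1-1 enzyme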
Apaf-1 inh – inhibitors of human Apaf-1 apoptosome, primary screen, biochemical, DEVD-Rh110 fluorescence, uHTS; reconstituted apoptosome caspase-3 activity; 330,000 tested, 0.71% active; inhibition, % at 20 µM; active = inhibition of at least 40% at 20 µM;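 also: plate controls were DMSO wells for no effect and DEVD-CHO caspase inhibitor wells for full effect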
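Material: biochemical Apaf-1 apoptosome reconstitution. Medium: Hepes buffer, pH 7.5. Also added: cytochrome c activation, bis-DEVD rhodamine 110 substrate. Timing: 30 min compound preincubation, 50 min activation, room temperature. Measured by: rhodamine 110 fluorescence at Ex 480/Em 540 nm.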
PAD4 FP inh – human PAD4 inhibitors, primary screen, biochemical, fluorescence polarization, 1536-well format; AID 485272, 2010; inhibition, % at 6.36 µM; Protein-arginine deiminase type-4 (Homo sapiens), Q9UM07; recombinant PAD4, RCA probe fluorescence polarization; 330,000 tested, 0.41% active;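 active = percent inhibition above a cutoff equal to the mean of all tested compounds plus 3 SD, cut at about 15% in these data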;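 also: 0% = PAD4 with RCA probe and DMSO and 100% = probe without PAD4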
Target sequence (Q9UM07 whole entry, looked up): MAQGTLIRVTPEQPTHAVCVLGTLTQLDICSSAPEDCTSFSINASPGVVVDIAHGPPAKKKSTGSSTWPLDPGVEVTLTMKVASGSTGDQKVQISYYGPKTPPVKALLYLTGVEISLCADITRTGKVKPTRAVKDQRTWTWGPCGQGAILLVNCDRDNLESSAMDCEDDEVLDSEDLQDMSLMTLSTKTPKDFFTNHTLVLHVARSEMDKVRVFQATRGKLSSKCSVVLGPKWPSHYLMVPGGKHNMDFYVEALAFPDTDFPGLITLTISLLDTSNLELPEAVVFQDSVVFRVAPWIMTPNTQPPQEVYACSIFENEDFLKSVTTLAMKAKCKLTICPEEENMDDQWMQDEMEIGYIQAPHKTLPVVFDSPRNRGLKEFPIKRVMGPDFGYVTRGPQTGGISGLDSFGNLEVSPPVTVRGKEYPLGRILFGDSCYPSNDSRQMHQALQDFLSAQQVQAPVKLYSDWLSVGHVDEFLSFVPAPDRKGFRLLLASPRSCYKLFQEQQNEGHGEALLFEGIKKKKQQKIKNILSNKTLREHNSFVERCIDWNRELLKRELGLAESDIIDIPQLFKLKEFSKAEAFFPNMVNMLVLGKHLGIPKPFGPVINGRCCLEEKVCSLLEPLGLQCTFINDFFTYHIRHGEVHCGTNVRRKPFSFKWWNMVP
PRMT1 inh – PRMT1 methyltransferase inhibitors, primary screen, biochemical, fluorescence polarization; Protein arginine N-methyltransferase 1 (Homo sapiens), Q99873; recombinant PRMT1, activity-based probe fluorescence polarization; inhibition, % at 2.79 µM; 370,000 tested, 1.3% active; AID 652257, 2013;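 active = inhibition above about 21% made by adding two undisclosed values, limit read from the data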
TDP2 inh – human TDP2 enzyme inhibitors, primary screen, biochemical, epi absorbance, recombinant enzyme; Tyrosyl-DNA phosphodiesterase 2 (Homo sapiens), O95551; T5PNP hydrolysis, p-nitrophenol absorbance 415 nm; inhibition, % at 12.8 µM; 370,000 tested, 0.34% active;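 active = inhibition above the mean of all tested compounds plus 3 SD, set per campaign, cut at about 25% in these data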;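 also: 0% = DMSO with enzyme and 100% = buffer with substrate but no TDP2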
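Test system: Human TDP2 enzyme | Reagent: 5 mM T5PNP | Compound dosing: 12.8 µM single point, 1% DMSO | Incubation: Enzyme reaction with compound for 2 h at 37 °C | Technique: p-Nitrophenol epi absorbance | Read-out: % inhibition relative to enzyme-containing and enzyme-free wells | Benchmarks: High control without enzyme, low control DMSO plus TDP2 | Replicates: Singlicate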
PRMT1 inh conf – PRMT1 methyltransferase inhibitors, confirmation, biochemical, fluorescence polarization, triplicate; shares compounds with PRMT1 inh; recombinant His-PRMT1, activity-based probe fluorescence polarization; 3,300 tested, 42% active; AID 687036, 2013; inhibition, % at 2.79 µM;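 active = mean inhibition across replicates above the hit cutoff derived for the earlier primary screen, cut at about 22% in these data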
Active calls of the source: *; nt = no result given.

SMILES | GSTO1 inh | Apaf-1 inh | PAD4 FP inh | PRMT1 inh | TDP2 inh | PRMT1 inh conf
CC(C)(C)Sc1ccc(N)nc1 | -4.8 | 1.2 | 0.7 | 36.3* | 0.5 | 1.9
Cc1ccc(-c2cc(C(=O)Nc3ccccc3C(N)=O)c3ccccc3n2)o1 | -5.2 | -15.7 | 1.5 | 64.6* | -13.1 | 27.8*
C=Cn1c(C(=O)O)ccc1-c1ccc(CC)cc1 | -2.9 | -14.6 | -7.6 | 0.2 | 5.6 | nt
CC1=C(C)CS(=O)N(S(=O)(=O)c2ccc(Cl)cc2)C1 (centres undefined) | -11.7 | 10.6 | -2.6 | 34.3* | -0.4 | 43.1*
CCOC(=O)c1c(-c2ccc(C)o2)csc1NC(=O)CSc1nncs1 | 13.3 | -3.7 | -2.8 | 4.1 | 0.2 | nt
O=c1cc(CN2CCN(c3ccccc3)CC2)nc2scc(-c3ccccc3)n12 | 0.6 | 12.7 | -1.5 | -4.6 | -7.7 | nt
Nc1sccc1C(=O)NCc1ccccc1 | nt | nt | nt | 33.7* | -1.5 | 16.2
N#Cc1c(-c2ccco2)c2c([nH]c1=S)CCCC2 | 4.4 | 18.3 | -2.8 | 59.2* | -3.0 | 24.8*
Cc1nnc(SCC2=C(C(=O)O)N3C(=O)C(NC(=O)Cn4ncc(Cl)c4C)C3SC2)s1 (centres undefined) | 13.1 | -3.5 | -0.5 | 50.1* | 1.4 | 36.8*
Fc1ccc(F)c(C2=NNC(=NCC3CCCO3)SC2)c1 (centres undefined) | 0.6 | 2.3 | 0.1 | 37.6* | -19.0 | 9.7
CC(C)C(NC(=O)C1CCCCC1)C(=O)NCCc1ccccc1 (centres undefined) | 3.6 | -6.5 | 4.3 | 24.9* | 3.2 | -1.1
Nc1ccc2c3c(cccc13)C(=O)N(c1ccccc1)C2=O | nt | nt | nt | 174.0* | 16.8 | 164.5*
Oc1ccc(C(=S)N2CCN(Cc3ccccc3)CC2)cc1 | 8.5 | 3.3 | -1.4 | 38.3* | 4.3 | 53.9*
N#Cc1c2c(c(-c3ccco3)[nH]c1=O)CCCC2 | 7.6 | 6.1 | -1.2 | 46.2* | 4.2 | 1.5
CCN(CC)C(=S)SSC(=S)N(CC)CC | 9.1 | -16.8 | 0.5 | 74.3* | 5.7 | 79.8*
NC(=S)NN=Cc1ccc(-c2ccc(S(=O)(=O)Nc3ncccn3)cc2)o1 | nt | 6.5 | 1.5 | 31.9* | 5.2 | 18.8
COc1ccc(-c2cc(C(=O)OC(C)C(=O)Nc3c(C)n(C)n(-c4ccccc4)c3=O)c3ccccc3n2)cc1 (centres undefined) | 0.4 | 20.3 | -2.1 | -1.3 | 5.3 | nt
Cc1cc(C)nc(SCC(=O)Nc2ccc(S(=O)(=O)Nc3onc(C)c3C)cc2)n1 | 1.6 | -1.6 | -2.8 | 2.9 | -0.8 | nt
C#CCOCCOCCOCCNc1nc(N2CCN(C(=O)[C@H](CCCCN)n3cc([C@@H](N)CC(C)C)nn3)CC2)nc(N2CCN(C(=O)[C@H](Cc3cc4ccccc4[nH]3)n3cc([C@@H](N)Cc4ccc(O)cc4)nn3)CC2)n1 | 5.0 | 6.4 | 1.4 | nt | nt | nt
CCOC(=O)[C@]12CCCC=C1N(Cc1cccc3ccccc13)C(=O)[C@H](CC(=O)N1CCN(C(=O)C3CC3)CC1)C2 | nt | nt | nt | 0.3 | 6.8 | nt
Cc1ccc2c(CC(=O)N(C)c3c(N)n(Cc4ccccc4)c(=O)[nH]c3=O)coc2c1 | 1.8 | 10.5 | 3.6 | 94.1* | 10.2 | -2.0
CN1C(=O)CC(=O)N(C)c2cc(S(=O)(=O)N(C)Cc3ccccc3)ccc21 | 9.0 | -10.7 | 2.6 | 54.2* | 16.1 | 36.3*
COc1ccc(S[C@]2(C(=O)N(C)C)CC(=O)N(c3ccc(Cl)cc3)[C@@H]2c2ccc(OC)cc2)cc1 | nt | nt | nt | -1.7 | -9.0 | nt
O=C1C(=Cc2cn(-c3ccccc3)nc2-c2ccc(OCc3ccccc3)cc2)SC(=S)N1CCS(=O)(=O)O | nt | nt | nt | 42.6* | -1.7 | 4.9
CN(C)CCCN1c2ccccc2CCc2ccc(Cl)cc21 | 1.7 | 30.9 | -1.8 | -2.2 | 3.8 | nt
SMILES | GSTO1 inh | Apaf-1 inh | PAD4 FP inh | PRMT1 inh | TDP2 inh | PRMT1 inh conf
O=C(N[C@H](C(=O)N1CCC[C@H]1C(=O)NCc1ccccc1)c1ccccc1)c1ccccc1 | nt | nt | nt | 7.8 | -0.6 | nt
CCn1c(SCC(=O)N(C)c2c(N)n(Cc3ccccc3)c(=O)[nH]c2=O)nc2ccccc21 | 0.1 | -14.5 | 3.1 | 26.6* | 10.0 | 27.0*
CCC[n+]1c(C)sc2c3c(ccc21)CCCC3 | 1.0 | 3.6 | -12.5 | nt | nt | nt
Cn1c(=O)c(NC2CCCCC2)c2c3c(cccc31)C(=O)c1ccccc1-2 | nt | 3.8 | nt | 77.2* | -5.1 | 40.5*
COC(=O)[C@]12C[C@H](CC(=O)NCc3ccc(C)o3)C(=O)N(Cc3ccc(Cl)cc3Cl)C1=C[C@H](COCc1ccccc1)O[C@@H]2C | nt | nt | nt | 2.3 | -7.2 | nt
C=CCN1C(=O)[C@@H](CC(=O)NCCCC)[C@]2(C(=O)OCC)CCCCC/C=C/12 | nt | nt | nt | 3.6 | 1.1 | nt
CC(C)OC(=O)CSc1nnc(-c2ccc(C(C)(C)C)cc2)n1N | 1.4 | 5.9 | 0.8 | 52.9* | -0.2 | 59.7*
CCc1ccccc1NC(=O)CSc1nc2ccccc2n1CC(=O)N1CCCC1 | -0.7 | -5.3 | -2.7 | 0.0 | -5.7 | nt
CC(=O)CC[C@@H]1CC[C@]2(CCCN(C(=O)c3ccccc3)C2)O1 | nt | nt | nt | 0.0 | 7.4 | nt
CC(C)CN1C[C@@H]2CSCCS(=O)(=O)N2C1=O | nt | nt | nt | 0.9 | 5.6 | nt
C#CCNC(=O)C[C@H]1C[C@@]2(C(=O)OC)C(=C[C@H](C3CCCC3)O[C@@H]2C)N(Cc2cccc3ccccc23)C1=O | nt | nt | nt | -4.4 | 1.1 | nt
Cc1c(CCCC(=O)O)sc(N)c1C(=O)c1cccc(C(F)(F)F)c1 | 4.8 | 1.0 | -0.1 | 31.4* | -5.7 | 11.3
O=C1CCC(C(=O)Nc2cccc(S(=O)(=O)Nc3ccccc3F)c2)=NN1 | nt | 0.5 | 0.4 | 31.3* | -0.9 | 20.9
COC(=O)c1c(NC(=O)CCC(=O)O)sc2c1CCCCC2 | 10.6 | 11.6 | 0.2 | 1.2 | -2.6 | nt
COc1cccc(-c2nnc(SCC(=O)OC(C)C)n2-c2ccc(Cl)cc2)c1 | nt | nt | nt | 1.8 | -2.3 | nt
Cn1c(=O)[nH]c(=O)c2c1nc(SCCN1CCCCC1)n2CCCc1ccccc1 | -0.4 | 0.9 | 0.3 | 57.2* | 7.5 | 45.5*
O=C(COC(=O)C1CC1)NCCc1ccccc1 | nt | -2.5 | 3.5 | -1.7 | 7.2 | nt
Cc1ccc(NC(=O)CCSCCC(=O)Nc2ccc(C)c(C)c2)cc1C | -3.2 | 5.7 | 2.9 | 0.1 | 3.2 | nt
O=C(NCCNCc1ccccc1)c1ccco1 | nt | nt | nt | 28.2* | 8.9 | 8.5
O=C(Nc1c(-c2ccc(F)cc2)nc2ncccn12)c1ccccc1 | nt | nt | nt | 1.9 | 3.0 | nt
Cc1ccc(C(=O)/C=C/c2ccc(-c3ccc(C)cc3)o2)cc1 | -2.0 | 19.8 | -7.1 | 49.6* | -15.4 | 6.2
CCCCCc1ccc(NC(=O)OCCN2C(=O)CCC23CCC(c2ccccc2)CC3)cc1 (centres undefined) | nt | nt | nt | 1.7 | -2.4 | nt
CC(C)n1cnc2c(Nc3ccc(F)c(Cl)c3)nc(NCCO)nc21 | -1.8 | 4.0 | -3.0 | 0.2 | 1.5 | nt
CCOc1cc2c3c(c1)C1(OCCO1)C(=O)N3C(C)(C)CC2C (centres undefined) | 1.9 | 2.7 | -4.2 | -4.6 | 2.8 | nt
CCN1CCc2c(sc(NC(=S)NC(=O)c3ccccc3)c2C#N)C1 | 5.5 | 5.2 | 0.4 | 73.3* | 1.3 | 11.9
Cc1ccc(CNS(=O)(=O)c2cc(F)ccc2CN2C(=O)c3cccnc3C2=O)o1 | 6.7 | -2.9 | 0.8 | 25.0* | -1.5 | -0.4
CCOc1cccc(OCCn2cnc3ccccc3c2=O)c1 | 3.4 | 3.7 | -2.9 | -1.0 | 8.1 | nt
